Experiments:
[1] = Safety evaluations in the clinical study; format: in vivo, human
Procedure, shortened: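 Open-label, multicenter, parallel-group study in healthy subjects and subjects with moderate (Child-Pugh B) or severe (Child-Pugh C) hepatic impairment. Subjects fasted at least 10 h, then took one oral 300-mg capsule dose of test compound with water 30 min after starting a standard meal. No food for 4 h. Adverse events, vital signs, clinical laboratory tests and ECGs were recorded, with follow-up 7–10 days after dosing.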

[2] = Clinical hepatic impairment study: total plasma PK of alectinib and M4; format: in vivo, human; conditions: single 300-mg dose of alectinib
plasma proteins = conditions: cited from earlier work
Unbound fraction = format: in vivo, human; conditions: for fraction unbound: human, plasma, oral, 300 mg, median value of individual mean fu%, plasma 6 and 12 hours postdose; for GMR of unbound AUC0‐∞ / GMR of unbound Cmax: single 300-mg dose of alectinib
Procedure, shortened: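 Single oral 300 mg dose given 30 min after the start of a standard ~514 kcal meal, after a ≥10 h fast. Plasma taken 6 and 12 h postdose was dialyzed in triplicate, and plasma and buffer were analysed by LC-MS/MS. Samples were spiked if levels were too low. fu% = unbound/total ×100, geometric mean of triplicates (outlier dropped if CV >45.0%). GMRs from ANOVA of log Cmax and AUC0‐∞, with matched controls as a random effect.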

CYP3A = conditions: cited from earlier work
[3] = moderate hepatic impairment/matched healthy subjects
[4] = severe hepatic impairment/matched healthy subjects

GMR of total AUC0‐∞ [2, 3]: 160%
GMR of total Cmax [2, 3]: 128%
GMR of total AUC0‐∞ [2, 4]: 220%
GMR of total Cmax [2, 4]: 100%
fraction unbound (Unbound fraction; healthy subjects matched for moderate): 0.00206
fraction unbound (Unbound fraction; healthy subjects matched for severe): 0.0014
fraction unbound (Unbound fraction; moderate hepatic impairment): 0.00229
fraction unbound (Unbound fraction; severe hepatic impairment): 0.00179
GMR of unbound AUC0‐∞ (Unbound fraction; [3]): 186%
GMR of unbound Cmax (Unbound fraction; [3]): 148%
GMR of unbound AUC0‐∞ (Unbound fraction; [4]): 285%
GMR of unbound Cmax (Unbound fraction; [4]): 130%
SMILES: CCc1cc2c(cc1N1CCC(N3CCOCC3)CC1)C(C)(C)c1[nH]c3cc(C#N)ccc3c1C2=O [Alectinib]
changes in vital signs, laboratory values, or electrocardiogram measurements ([1]; single oral 300 mg, during the study): No clinically significant changes
tolerability ([1]; single oral dose of 300 mg, healthy subjects and subjects with moderate or severe hepatic impairment): well tolerated
protein binding in vitro (plasma proteins): ≥ 99%
increase in exposure on coadministration of a potent CYP3A inhibitor (CYP3A): 75%

Reference: PMC6282775 (Journal of Clinical Pharmacology, 2018)
